In the library only some 3.1% were active in any assay of this set; here they are far more common.
INS-1E GSIS act = primary screen for activators of insulin secretion dependent on glucose, INS-1E cells, GLuc reporter luminescence; INS-1E GLuc reporter insulin secretion, 2-3 h; activation, % at 16.6 µM; actives 0.61% (n = 370,000);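 active = lowest replicate activation of at least 40%, so every replicate reaches that level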;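 also: 0% = median of neutral control wells and 100% = median of IBMX positive control wells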
F508del corr = CFTR F508del correction in bronchial cells; CFBE cells, YFP halide quenching; stimulated with forskolin plus potentiator P3; % fluorescence drop versus neutral controls; activity (quench increase), % at 7.58 µM; actives 0.36% (n = 350,000); AID 720511;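 active = mean added fluorescence quench of at least 8% versus neutral control, with both replicates also reaching 8%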;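 also: cells transiently co-express mutant CFTR-F508del with the halide-sensitive YFP; corrector assay measuring rescue of mutant channel to the surface after 24 h compound exposure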
Cneo AK release = causes C. neoformans cell lysis | adenylate kinase release luminescence, 4 h; normalised: neutral wells 0, clomiphene wells 100 | lysis activity, % at 15 µM | actives 0.2% (n = 360,000) | AID 651654;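 active = mean lysis activity across replicates of at least 80%, whatever share of replicates individually reach that level; inactive = mean lysis activity below 80%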
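Material: C. neoformans cells; Schedule: 4 h static compound exposure, 37 °C, read 1 h post-reagent; Measured by: adenylate kinase release luminescence; Read-out: signal increase indicating cell lysis; Controls: Clomiphene as positive lysis control.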
Ecoli rRNA inh = inhibitors of bacterial rRNA selective over humanized ribosomes. E. coli WT GFP vs humanized-ribosome RFP mutants, fluorescence, 24 h; stronger effect = lower value; DMSO median 0, no signal -100. GFP signal change (wild-type ribosome), % (test concentration not listed). actives 1.6% (n = 350,000);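 active = significant combined selectivity score with lowered wild-type GFP, culture density cut under 30%, mutant RFP and density less affected; inactive = any of these conditions unmet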
HIV Env fusion = inhibitors of HIV Env-mediated cell fusion; HeLa-JRFL Env/CEM21 cell fusion, luciferase; inhibition, % at 12.3 µM; actives 1.1% (n = 360,000); AID 651610;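 active = mean replicate inhibition score of at least 50 and every replicate individually at or above 50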;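 also: 0% = plate neutral controls and 100% = maraviroc near 300 nM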
miR122 inh = blocks miR-122 activity in Huh7 sensor cells; Huh7 miR-122 Renilla luciferase sensor, 48 h; neutral wells = 0, positive control = 100; activation (reporter increase), % at 12.5 µM; actives 0.3% (n = 340,000); AID 602342;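 active = mean replicate activation score at least 90 and every replicate individually at or above 90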;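 also: higher luciferase means less miR-122 activity so hits act as miR-122 inhibitors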
* = called active by the depositor; u = inconclusive; x = no result shown; [ ] = dose if it differs, or a comment.

SMILES	INS-1E GSIS act	F508del corr	Cneo AK release	Ecoli rRNA inh	HIV Env fusion	miR122 inh
C[C@H]1CN([C@@H](C)CO)C(=O)c2cccc(NC(=O)c3cnccn3)c2O[C@H]1CN(C)C(=O)NC1CCCCC1	1.7	1.6	-10.9	2.1	14.7[16.7 µM]	-4.5[16.7 µM]
C[C@H]1CN([C@@H](C)CO)C(=O)c2cccc(NC(=O)NC3CCCCC3)c2O[C@@H]1CN(C)Cc1ccc(C(F)(F)F)cc1	-12.3	2.1	-1.6	3.4	9.7[16.7 µM]	121.0*[16.7 µM]
COc1ccc(OCC(=O)Nc2ccccc2N2CCCCC2)cc1	-25.6	4.7	-10.0	-5.2	74.2*	-4.7
Cc1ccc(NC(=O)c2c(C)noc2C)cc1S(=O)(=O)N1CCOCC1	-3.3	9.9*	-1.0	1.9	-22.7	4.1
CC(=O)N1[C@@H](CO)[C@@H](c2ccc(-c3ccc(F)cc3)cc2)[C@@H]1CNC(=O)C1CC1	-9.3	2.6	-0.6	-2.1	x	21.4[16.7 µM]
Cc1ccccc1CN1C(=O)C(C)S/C1=N/N=C/c1ccco1 (centres undefined)	-4.1	-0.2	x	-23.4*	6.0	x
O=C(NCCN1CCN(C(=O)c2ccccc2Cl)CC1)C(=O)NCc1ccccc1	159.8*	1.0	-0.7	9.0	8.9	x
CCCCOc1ccc(S(=O)(=O)Nc2cccnc2)cc1	x	x	-1.2	x	69.1*	-1.1
CS(=O)(=O)N(Cc1ccc(Cl)cc1)c1ccc(C(=O)NCCSc2ccccn2)cc1	-16.4	x	0.3	x	84.7*	1.3
COc1ccc(C(O)c2nc(-c3ccc(OC)c(OC)c3)cs2)cc1 (centres undefined)	66.4*	1.3	-0.7	2.9	-6.4	-2.0
O=C(COc1ccc(Cl)cc1Cl)N/N=C/c1ccc[nH]1	-7.4	-2.0	1.2	-22.3*	10.8	-8.6
Cc1ccc(S(=O)(=O)Nc2ccc3c(c2)CC(=O)N([C@@H](C)CO)C[C@H](C)[C@@H](CN(C)S(=O)(=O)c2ccc(Cl)cc2)O3)cc1	10.5	-1.1	-4.4	0.7	14.9[16.7 µM]	-10.1[16.7 µM]
C[C@H]1CN([C@@H](C)CO)C(=O)Cc2cc(NC(=O)C3CC3)ccc2O[C@@H]1CN(C)S(=O)(=O)c1ccccc1	19.4	-0.7	3.8	2.2	9.3[16.7 µM]	5.3[16.7 µM]
CC(C)(C)c1cc(NCCCn2ccnc2)n2ncc(-c3ccc(Cl)cc3)c2n1	817.1*	x	x	x	u	-31.9
C[C@H]1CN([C@@H](C)CO)C(=O)c2cc(NS(=O)(=O)c3ccc(Cl)cc3)ccc2O[C@@H]1CN(C)C(=O)Nc1ccc(C(F)(F)F)cc1	-8.8	3.4	x	-4.4	-16.6[16.7 µM]	2.4[16.7 µM]
c1ccc(CNc2nc(N3CCN(Cc4ccccc4)CC3)nc3ccccc23)cc1	-16.6	-2.3	15.2	-42.9*	9.6	-2.9
COc1ccc(CCn2c(N)c(S(=O)(=O)c3cccs3)c3nc4ccccc4nc32)cc1OC	5.6	2.6	-1.0	-20.8*	x	x
CCCC#Cc1ccc2c(c1)O[C@H](CN(C)S(=O)(=O)c1cccc(OC)c1)[C@H](C)CN([C@H](C)CO)S2(=O)=O	3.6	-3.3	-2.4	7.1	38.2[16.7 µM]	56.8
C[C@@H]1CCCCO[C@H](CN(C)C(=O)Nc2ccc(C(F)(F)F)cc2)[C@@H](C)CN([C@@H](C)CO)C(=O)c2cc(NC(=O)c3ccccc3)ccc2O1	2.1	-3.5	0.7	2.3	4.0[16.7 µM]	0.5[16.7 µM]
Nc1ncc(Br)cc1S(=O)(=O)NCCC(=O)Nc1cccc(Cl)c1	-25.6	x	x	-5.2	59.3*	48.7
CN1c2ccc(-c3ccccc3F)cc2[C@@H]2[C@@H](CCN2C(=O)NC2CCCCC2)[C@@H]1CO	-17.7	3.0	x	-8.4	x	x
Cc1n(CC(=O)c2ccc(F)cc2)c2ccccc2[n+]1C	-1.5	2.4	x	16.1	-9.7	x
C[C@@H]1CN([C@H](C)CO)C(=O)c2cc(NC(=O)CCCN(C)C)ccc2O[C@H]1CN(C)C(=O)Nc1ccccc1	12.1	-0.1	45.2	3.2	x	-3.2[16.7 µM]
COc1cccc(-c2ccc([C@@H]3[C@@H](CO)N4CCCCN(C(=O)NC(C)C)C[C@@H]34)cc2)c1	19.7	0.2	-1.7	-0.3	x	-3.8[16.7 µM]
Cc1noc(C)c1S(=O)(=O)Nc1cccc2c1O[C@H](CN(C)Cc1ccc(C(F)(F)F)cc1)[C@H](C)CN([C@H](C)CO)C2=O	-22.7	-0.6	1.3	-2.2	59.1*[16.7 µM]	15.7[16.7 µM]
SMILES	INS-1E GSIS act	F508del corr	Cneo AK release	Ecoli rRNA inh	HIV Env fusion	miR122 inh
Cc1cc(C(=O)Nc2cccc3c2O[C@@H](CN(C)C(=O)Nc2ccc4c(c2)OCO4)[C@@H](C)CN([C@@H](C)CO)C3=O)n(C)n1	1.4	-1.2	49.4	-6.8	x	0.6[16.7 µM]
N#CC1=C(N)Oc2n[nH]c(-c3ccccc3)c2C1c1ccncc1 (centres undefined)	x	x	0.3	x	-5.0	-3.0
O=[N+]([O-])c1ccc(-c2nc(C(Cl)Cl)c3ccccc3n2)cc1	1.4	-1.8	-3.8	0.1	73.6*	-17.1
OC[C@@H]1[C@@H](c2ccc(C#Cc3cccnc3)cc2)[C@@H]2CN(Cc3ccccc3F)CCCCN12	-13.2	1.6	50.5	-4.9	x	-1.8[16.7 µM]
COc1ccc(Cl)cc1S(=O)(=O)Nc1ccncc1	-0.2	-1.8	6.5	12.4	-0.6	3.1
CC(=O)N1N=C(c2ccc(Br)cc2)OC1(C)CC(=O)Nc1ccccc1 (centres undefined)	57.4*	x	x	x	-59.4	x
Cc1cc(NC(=S)Nc2ccccc2)ccc1Br	-5.9	-0.7	x	-29.9	x	x
COc1cc(NS(=O)(=O)c2ccc(C)c(C)c2)c(OC)cc1Cl	x	x	0.1	x	-43.9	225.7*
O=S(=O)(c1cccc(-c2nnc(-c3ccc(Br)cc3)o2)c1)N1CCCCCC1	x	x	-1.3	x	60.0*	0.2
CC(=O)N(C)C[C@@H]1Oc2cc(C#CC(C)(C)O)ccc2S(=O)(=O)N([C@@H](C)CO)C[C@H]1C	7.4	-0.1	4.2	8.8	-5.8[16.7 µM]	-0.8[16.7 µM]
Cc1ccc(S(=O)(=O)Nc2cccc3c2O[C@H](CN(C)Cc2ccccc2)[C@@H](C)CN([C@@H](C)CO)C3=O)cc1	6.4	0.7	-1.7	-0.3	-1.9[16.7 µM]	17.1[16.7 µM]
O=C(COc1ccc2c(c1)CCC2)NCc1ccc(Cl)cc1	-11.1	x	-0.1	-30.3*	8.6	x
Cc1ccc(S(=O)(=O)NCCCN(C)C)cc1	x	x	-0.6	x	x	0.4
C[C@@H]1CN([C@@H](C)CO)C(=O)c2cccc(NC(=O)NC3CCCCC3)c2O[C@H]1CN(C)Cc1ccc(C(=O)O)cc1	6.6	1.2	-1.7	-2.8	8.2[16.7 µM]	9.1[16.7 µM]
C[C@H](CO)N1C[C@H](C)[C@H](CN(C)S(C)(=O)=O)OCCCC[C@H](C)Oc2ccc(NS(=O)(=O)c3cn(C)cn3)cc2C1=O	3.3	-3.0	-3.2	-1.3	8.7[16.7 µM]	4.7[16.7 µM]
C[C@H]1CN([C@@H](C)CO)C(=O)c2cccc(NC(=O)C3CCCCC3)c2O[C@H]1CN(C)S(C)(=O)=O	1.7	-0.7	6.3	4.1	61.6*[16.7 µM]	12.4[16.7 µM]
COc1cc(NC(=O)COC(=O)/C=C/c2ccc(O)c(OC)c2)cc(OC)c1	18.4	0.2	x	-28.9*	14.7	x
CCCNC(=O)Nc1ccc2c(c1)C(=O)N(C)C[C@H](OC)[C@@H](C)CN(C(=O)C1CCC1)[C@H](C)CO2	6.7	1.7	0.6	4.9	x	4.8[16.7 µM]
CC(C)(C)c1cc(C(=O)N/N=C/c2ccco2)n[nH]1	-2.3	x	3.8	x	x	-4.9
COc1ccc(S(=O)(=O)Nc2cc3c4c(oc3c3ccccc23)CCCC4=O)cc1	x	x	1.7	x	x	127.5*
Cn1nc(-c2ccccc2)cc1NC(=O)Nc1ccc(F)cc1	0.5	0.5	x	-39.6*	-2.0	5.0
O=S1(=O)c2ccc(Br)cc2N2CCC[C@H]2CN1Cc1ccccc1	-30.6	9.5*	-0.7	-2.4	18.0	140.0*
COCC#Cc1ccc2c(c1)O[C@H](CN(C)C(=O)C1CC1)[C@@H](C)CN([C@H](C)CO)S2(=O)=O	-4.1	-0.6	0.7	1.7	-0.2[16.7 µM]	7.9[16.7 µM]
COc1cc(NC(=O)COC(=O)c2n[nH]c3ccccc23)c(C)cc1[N+](=O)[O-]	-5.2	19.6*	3.2	17.8	-2.9	-0.7
